Most compounds without a hit are left out; they make up all but 2.5% or so of the library.
MC4R ag barr – activates human MC4R beta-arrestin recruitment. P32245. U2OS MC4R beta-arrestin complementation, luminescence; percent of melanotan II response, DMSO zero. activation, % at 8.9 µM. hit rate 0.98% among 360,000;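 active = activation above a per-plate cutoff, the mean activation of sample wells on that plate plus 3 SD, cut at about 8% in these data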
Target sequence (P32245 whole entry, looked up): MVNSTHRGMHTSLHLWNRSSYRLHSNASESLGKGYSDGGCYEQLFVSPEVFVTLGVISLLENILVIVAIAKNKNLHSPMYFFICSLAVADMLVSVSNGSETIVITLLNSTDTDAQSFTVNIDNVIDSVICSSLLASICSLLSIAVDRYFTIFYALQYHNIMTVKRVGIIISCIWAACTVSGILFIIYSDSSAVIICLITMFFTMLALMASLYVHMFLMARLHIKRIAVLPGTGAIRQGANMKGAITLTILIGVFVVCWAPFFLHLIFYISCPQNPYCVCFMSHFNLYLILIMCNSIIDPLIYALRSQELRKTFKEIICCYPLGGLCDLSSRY
MC4R antagonist – antagonists of human melanocortin 4 receptor (MC4R); MC4R-expressing cells, MTII-stimulated cAMP, LANCE TR-FRET; AID 540295; hit rate 0.48% among 360,000; inhibition, % at 6.5 µM;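 active = inhibition above its plate's cutoff, the mean of tested wells on that plate plus 3 SD, cut at about 29% in these data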;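 also: 0% = Melanotan II alone and 100% = Melanotan II plus saturating MCL0020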
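System – human MC4R-expressing U2OS cells · Also added – Melanotan II · Dosing – one concentration, 6.5 µM nominal · Timing – 30-min compound, 1-h challenge, 1-h detection, room temperature · Measured by – Eu-cAMP/anti-cAMP TR-FRET, emission 671 nm · Replicates – singlicate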
PG9 Ab binder – PG9 antibody binding by small molecule; TR-FRET gp120-PG9 antibody binding; inhibition, % at 6.7 µM; hit rate 0.43% among 360,000; in the data active = inhibition above about 8.5%
NTR1 agonist – activates human neurotensin receptor 1. hit rate 0.17% among 330,000. NTR1-U2OS beta-arrestin-GFP spot imaging, agonist mode. activation, % at 20 µM;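 active = activation at or above 40% of the spot to cytoplasm intensity ratio, with at least 20 cells analyzed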;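 also: 0% = DMSO without peptide and 100% = 100 nM NTR1 peptide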
Target sequence (P30989 whole entry, looked up): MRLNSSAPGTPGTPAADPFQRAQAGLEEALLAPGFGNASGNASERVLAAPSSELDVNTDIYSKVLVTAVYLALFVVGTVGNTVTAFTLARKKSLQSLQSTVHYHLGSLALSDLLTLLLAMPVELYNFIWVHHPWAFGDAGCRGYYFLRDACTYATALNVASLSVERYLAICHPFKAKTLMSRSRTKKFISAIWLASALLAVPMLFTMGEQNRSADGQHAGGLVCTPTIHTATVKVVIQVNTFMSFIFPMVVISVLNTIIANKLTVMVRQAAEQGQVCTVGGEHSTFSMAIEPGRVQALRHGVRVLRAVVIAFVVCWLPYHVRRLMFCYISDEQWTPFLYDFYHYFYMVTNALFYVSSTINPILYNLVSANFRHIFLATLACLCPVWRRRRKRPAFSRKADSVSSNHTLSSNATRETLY
Rev-erbA mod – Rev-erb alpha (human) modulation; P20393; Rev-erbα–FITC-DNA binding, fluorescence polarization, 90 min; activity, % at 10 µM; hit rate 0.79% among 370,000; AID 1259318;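 active = activity above about 14%, limit read from the data; passing the limit was not always enough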;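 also: 0% = DMSO wells with 35 nM protein and 100% = DMSO wells with 750 nM protein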
MC4R barr ag – human MC4R beta-arrestin agonism confirmation; U2OS MC4R beta-arrestin recruitment, luminescence; scaled DMSO 0%, Melanotan II 100%; hit rate 31% among 2,400; shares compounds with MC4R ag barr; AID 602192; activation, % at 8.9 µM;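 active = mean activation across replicates above the hit cutoff set in the earlier primary screen, cut at about 8% in these data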
MOR-DOR barr ag – counter-screen for MC4R agonists: agonists of mu-delta opioid heterodimer. hit rate 5.8% among 2,400. activation, % at 9.2 µM. AID 602194. U2OS PathHunter beta-arrestin, beta-gal luminescence; percent of deltorphin B response, DMSO zero. shares compounds with MC4R ag barr;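 active = mean activation across replicates exceeds the hit threshold derived in the earlier primary screen, cut at about 18% in these data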;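 also: 100% = deltorphin B at 0.9 µM final and 0% = DMSO alone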
Active calls of the source: *; nt = no result shown.

SMILES | MC4R ag barr | MC4R antagonist | PG9 Ab binder | NTR1 agonist | Rev-erbA mod | MC4R barr ag | MOR-DOR barr ag
CCCCCCCCNC(=O)c1cccnc1SCC(=O)Nc1ccc(OC)cc1OC | 11.1* | 4.7 | -0.8 | 9.0 | 4.2 | 17.7* | 29.2*
O=C(CN1CCN(c2ccccc2)CC1)Nc1ccc(Oc2ccccc2)cc1 | 18.6* | 4.3 | -0.8 | 0.6 | 7.2 | 5.7 | 5.1
COc1ccc(NC(=O)Cc2ccc(Cl)c(Cl)c2)cn1 | 1.2 | 2.9 | 0.9 | 0.6 | -3.1 | nt | nt
COC(=O)c1oc2ccc(Br)cc2c1NC(=O)c1ccccc1 | 29.7* | -9.3 | -1.0 | 7.9 | 9.6 | 16.3* | 4.3
CCOC(=O)Cn1cc(CN2CCS(=O)(=O)N(Cc3ccc(Cl)cc3)C(C(=O)OC)C2)nn1 (stereo not drawn) | nt | nt | nt | nt | -5.4 | nt | nt
CC/C(=N/Nc1cccc(C)c1)c1cnnc(SC)n1 | 20.8* | -16.0 | -0.4 | 0.8 | -11.5 | 3.6 | 3.6
COc1cccc(-c2cnc3c(NC=O)cc(-c4cc(OC)c(OC)c(OC)c4)cn23)c1 | 28.6* | -36.2 | -0.3 | nt | 10.9 | 26.2* | 3.3
O=C(Nc1ccc(Cl)c(Cl)c1)C1CCCN1S(=O)(=O)c1cccc2cccnc12 (stereo not drawn) | nt | nt | nt | nt | -2.0 | nt | nt
COc1cccc(CN(C)[C@H]2C[C@H]3c4[nH]c5ccccc5c4CCN3C[C@H]2[C@H](C)O)c1OC | nt | nt | 4.9 | nt | -7.0 | nt | nt
COC(=O)[C@H](C(C)C)N1Cc2nnn(Cc3ccccc3)c2C=CS1(=O)=O | nt | nt | nt | nt | -1.5 | nt | nt
CC(C)[C@@H](C)/C=C/[C@@H](C)[C@H]1CC[C@@H]2[C@]1(C)CCC1[C@]23C=C[C@]2(C[C@@H](O)CC[C@]12C)N(c1cnccn1)O3 (stereo partly drawn) | nt | nt | 0.0 | nt | 3.1 | nt | nt
C=C(C)COc1ccc(-c2nc(N)nc(C)c2Oc2ccccc2OC)c(O)c1 | 1.2 | 5.3 | 1.2 | 17.9 | -3.1 | nt | nt
S=C(Nc1ccccc1)Nc1ccc(Br)cn1 | 10.8* | -0.4 | -0.2 | 2.2 | -1.9 | 3.5 | 6.0
O=C(CSc1cc(Cl)ccc1Cl)NC1CCCc2ccccc21 (stereo not drawn) | 12.8* | 4.2 | -0.6 | 0.4 | 1.6 | 2.6 | 5.5
CN(CCO)c1cccc2c1S(=O)(=O)N(Cc1cn(Cc3ccccc3C(F)(F)F)nn1)Cc1ccccc1O2 | nt | nt | nt | nt | -5.4 | nt | nt
O=C(CSc1nnc(COc2ccc(Cl)cc2)n1Cc1ccco1)c1ccccc1F | 22.1* | 3.2 | -2.2 | 0.8 | 4.9 | 4.3 | 3.4
N#C/C(=C/c1ccccc1)C(=O)NCc1ccccc1 | -0.7 | 0.9 | -2.6 | 4.8 | -3.9 | nt | nt
Nc1ncnc2c1ncn2[C@@H]1O[C@H](C(=O)N[C@@H](CCc2ccccc2)C(=O)N2CCN(C(=O)N3CCOCC3)CC2)[C@@H](O)[C@H]1O | nt | nt | -1.3 | nt | 2.8 | nt | nt
Cc1ccc(C)c(C(=O)COC(=O)c2n[nH]c3ccccc23)c1 | 16.4* | -13.9 | -0.6 | 16.7 | -3.4 | 16.1* | 8.5
COCCCN1C(=O)[C@H](CC(=O)NCc2cccc3ccccc23)[C@]2(C(=O)OC)CCCCC=C12 | nt | nt | nt | nt | 6.8 | nt | nt
O=C(c1cccc(N2C(=O)c3ccccc3C2=O)c1)N1CCCCCC1 | -1.4 | 6.0 | -1.1 | 0.8 | -1.5 | nt | nt
C/C(C=NNC(=O)CSc1nnc(-c2ccc(Cl)cc2)n1-c1ccc(C)cc1)=C\c1ccccc1 | nt | nt | nt | nt | -0.6 | nt | nt
COc1ccc(NC(=S)N/N=C/c2ccc(F)c(F)c2)cc1 | 13.7* | 12.4 | -1.3 | 3.8 | 3.5 | 2.7 | 7.1
CCOC(=O)c1c(CSC(=N)N)n(C)c2cc(Br)c(OC(C)=O)cc12 | -3.5 | 0.9 | -1.6 | 10.8 | 0.2 | nt | nt
COC(=O)[C@H](CC(C)C)N(CCCc1cn(Cc2ccccc2)nn1)S(=O)(=O)c1ccccc1Br | nt | nt | nt | nt | -5.2 | nt | nt
SMILES | MC4R ag barr | MC4R antagonist | PG9 Ab binder | NTR1 agonist | Rev-erbA mod | MC4R barr ag | MOR-DOR barr ag
COc1cc(-c2cc(NC(C)=O)c3ncc(-c4ccc(F)cc4)n3c2)cc(OC)c1OC | 11.9* | 17.1 | 5.7 | nt | -2.5 | 8.6* | 3.6
COC(=O)C1=C(C)N(C)C(=NCc2cc(OC)c(OC)c(OC)c2)NC1c1cccc(C(F)(F)F)c1 (stereo not drawn) | nt | nt | 0.3 | nt | -1.5 | nt | nt
COC(=O)c1cc(-c2c(C)noc2C)c(=O)n2c1CCC2 | nt | nt | nt | nt | -5.7 | nt | nt
CCOc1ccc(CNC(=O)CCc2cn(Cc3ccccc3)c3ccccc23)cc1 | 13.2* | 4.3 | -4.7 | -0.3 | -0.1 | 10.0* | 7.5
COc1ccc(CNC(=S)Nc2cc(OC)ccc2OC)cc1 | 1.4 | -4.3 | -1.4 | -1.6 | 5.0 | nt | nt
Cc1ccccc1Cn1cc(COC(=O)N(C)Cc2ccccc2)nn1 | nt | nt | nt | nt | 1.4 | nt | nt
Cc1ccc2cc(/C=N/NC(=O)[C@H]3C[C@@H]3c3ccccc3)c(Cl)nc2c1 | 23.7* | 6.5 | -0.2 | 9.0 | 6.0 | 2.9 | 4.3
CN(C)CCNC(=O)c1cccc(-c2cnc3c(NC=O)cc(/C=C/c4ccccc4)cn23)c1 | 17.2* | -5.1 | -4.8 | nt | -4.6 | 7.2 | 3.5
Cc1ccc(-c2csc(NC(=O)c3cccc([N+](=O)[O-])c3)n2)cc1 | 17.6* | 2.4 | -0.1 | 5.0 | -2.1 | 12.7* | 5.2
CCOc1ccccc1NC(=O)Nc1ccc2c(c1)OCO2 | -2.4 | -4.8 | -1.4 | 0.4 | -1.1 | nt | nt
CCn1c(CC(=O)Nc2ccc(C)c(Cl)c2)nnc1SCCOc1ccc(OC)cc1 | 10.7* | -4.8 | -2.1 | -1.5 | 6.4 | 0.0 | 7.0
O=C(N[C@H]1C[C@@H]2O[C@H](CO)CC[C@@H]2O[C@@H]1CCc1ccc(-c2cccnc2)cc1)c1cccc(F)c1 | nt | nt | nt | nt | -9.8 | nt | nt
Cc1nc(NC(=O)CSc2nc3cccnc3n2C2CCCCC2)sc1C | 9.6* | -3.2 | 1.2 | -3.1 | -1.4 | -2.4 | 6.8
O=C(NCCC1=CCCCC1)c1cc(S(=O)(=O)N2CCOCC2)c(Cl)cc1Cl | 10.1* | 5.2 | 0.6 | 0.3 | -1.8 | 0.1 | 4.7
O=c1[nH]c(-c2ccc(F)cc2)nc2c1sc(=S)n2-c1ccccc1 | -2.7 | -2.4 | -1.1 | 2.1 | -0.4 | nt | nt
Cc1cc(C)cc(NC(=O)Nc2ccc(NC(=O)c3ccccc3O)cc2)c1 | 15.8* | 18.1 | 0.6 | 3.5 | -3.6 | 6.3 | 13.0
CCOC(=O)CCCN1CC(O)=C(c2nc(-c3ccc(Cl)cc3)cs2)C1=N | 22.6* | -0.1 | 0.2 | 0.7 | 6.7 | 4.7 | 2.3
C[C@H](O)[C@@H]1C(=O)N2CCc3c([nH]c4cccc(-c5ccccc5)c34)[C@@H]2C[C@@H]1N(C)C(=O)Nc1ccccc1 | nt | nt | -1.9 | nt | 2.9 | nt | nt
Cc1nc(N)c(C#N)c(-c2ccccc2)c1C | -2.3 | 5.4 | -2.6 | 0.1 | 0.8 | nt | nt
O=C(CSc1nc(-c2ccc(F)cc2)cc(C(F)(F)F)n1)Nc1ccc2c(c1)OCO2 | 16.7* | 1.7 | 1.9 | 2.6 | 5.1 | -0.2 | 4.3
O=c1c2ccccc2c2ccccc2c(=O)n1Cc1ccc2c(c1)OCO2 | -0.1 | -4.1 | -0.2 | nt | 0.8 | nt | nt
COC(=O)C1=C(C)N(Cc2ccc(C(F)(F)F)cc2)C(=NCc2ccccc2C(F)(F)F)NC1c1ccc(Cl)cc1 (stereo not drawn) | nt | nt | -2.0 | nt | 5.5 | nt | nt
NC(=O)CC(NC(=O)c1ccccc1)c1ccc(NCCc2ccc(Cl)cc2)c([N+](=O)[O-])c1 (stereo not drawn) | 13.3* | -2.2 | 1.1 | 14.6 | 0.4 | 2.9 | 1.0

Compound activity deposited in PubChem BioAssay by several laboratories.
